Measured values collected from several papers.
In brackets after ≈: the same amount, converted by molar mass.

Compound	tested on	test	test system	setting	endpoint	value
Cc1n[nH]c2ccc3nc(-c4ccc(C(=O)NCCN(C)C)cc4F)c4c(c3c12)CCCC4	BJ	cell growth or viability	–	72 h	GI50	2.21 µM
Cc1cccc2c(=O)n(-c3ccccc3)c(SCC(=O)NN=Cc3ccc(OS(C)(=O)=O)cc3)nc12	Bacillus cereus	microbial growth, well diffusion	–	20 µg/mL	inhibition zone	2 mm
O=C(O)c1ccc(NCc2ccc([N+](=O)[O-])cc2)cc1	NCI-H69	cell growth or viability, resazurin	–	72 h	IC50	> 100 µM
CCCS(=O)(=O)Oc1ccc(C=NNC(=O)CSc2nc3c(C)cccc3c(=O)n2-c2ccccc2)cc1OC	Salmonella enterica	microbial growth, broth dilution	TYPHIMURIUM	–	MIC	49 mg/L (≈ 84.4 µM)
CC(=O)C1=NN(c2ccccc2)C(=C(C#N)C(=O)c2ccc(Nc3cnccn3)cc2)S1	Salmonella enterica	microbial growth, broth dilution	ATCC13076 TYPHIMURIUM	–	MIC	100 mg/L (≈ 227 µM)
Cc1nc(Nc2ncc(C(=O)Nc3c(C)cccc3Cl)s2)cc(N2CC[C@H](O)C2)n1	JVM-2	cell growth or viability, ATP luminescence	–	10 µM, 72 h	inhibition	61%
CC(=O)OCC1=C(C(=O)O)N2C(=O)[C@@H](NC(=O)Cc3cccs3)[C@H]2SC1	Salmonella enterica	microbial growth, broth dilution	ATCC13076 TYPHIMURIUM	–	MIC	3.12 mg/L (≈ 7.88 µM)
CN(C)CCNC(=O)c1ccc(-c2nc3ccc4[nH]ncc4c3c3c2CCCCC3)c(F)c1	BJ	cell growth or viability	–	72 h	GI50	6.58 µM
COc1cccc(CNc2ccc(C(=O)O)cc2)c1	NCI-H69	cell growth or viability, resazurin	–	72 h	IC50	> 100 µM
CN(C)CCNC(=O)c1ccc(-c2nc3ccc4[nH]ncc4c3c3c2CCCCC3)cc1	BJ	cell growth or viability	–	72 h	GI50	8.63 µM
CS(=O)(=O)Oc1ccc(C=NNC(=O)CSc2nc3ccc(Cl)cc3c(=O)n2-c2ccccc2)cc1	Salmonella enterica	microbial growth, well diffusion	TYPHIMURIUM	20 µg/mL	inhibition zone	2 mm
COc1ccc(N2N=C(C(C)=O)SC2=C(C#N)C(=O)c2ccc(Nc3cnccn3)cc2)cc1	Salmonella enterica	microbial growth, broth dilution	ATCC13076 TYPHIMURIUM	–	MIC	50 mg/L (≈ 106 µM)
O=C(O)c1cn(C2CC2)c2cc(N3CCNCC3)c(F)cc2c1=O	Bacillus cereus	microbial growth, well diffusion	–	20 µg/mL	inhibition zone	5 mm
CC(C)(C)c1cc(NC(=O)Nc2ccc(-c3cn4c(n3)sc3cc(OCCN5CCOCC5)ccc34)cc2)no1	BJ	cell growth or viability	–	72 h	GI50	> 10 µM
COc1ccc(-n2nc(C(=O)c3ccc(Nc4cnccn4)cc3)sc2=N)cc1	Salmonella enterica	microbial growth, broth dilution	ATCC13076 TYPHIMURIUM	–	MIC	50 mg/L (≈ 124 µM)
CCS(=O)(=O)Oc1ccc(C=NNC(=O)CSc2nc3ccc(Cl)cc3c(=O)n2-c2ccccc2)cc1	Salmonella enterica	microbial growth, broth dilution	TYPHIMURIUM	–	MIC	21 mg/L
Cc1n[nH]c2ccc3nc(-c4ccc(C(=O)NCCN(C)C)cc4)c4c(c3c12)CCCCC4	BJ	cell growth or viability	–	72 h	GI50	> 10 µM
CN(C)c1ccc(CNc2ccc(C(=O)O)cc2)cc1	NCI-H69	cell growth or viability, resazurin	–	72 h	IC50	> 100 µM
